Test results taken from ChEMBL document CHEMBL1155155, “Single-dose pharmacokinetics of intravenous itraconazole and hydroxypropyl-beta-cyclodextrin in infants, children, and adolescents” (Antimicrob Agents Chemother, 2007).

Tests used:
[1] = AUC (0 to 24 hrs) in adolescents of >12-16 yrs age at risk for fungal infection at 2.5 mg/kg, iv in 0.1 g/kg hydroxypropyl-beta-cyclodextrin administered as single dose; format: ADME, organism-based; set-up: time < 24 hr, dose 2.5 mg/kg, route intravenous; conditions: human, plasma
Method in brief: (§1)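 Single 1-h IV infusion. Plasma sampled from the contralateral limb predose and at 1–120 h (>2 y) or 1–96 h (<2 y). Itraconazole was extracted with internal standard and quantified by C18 HPLC with UV 263 nm detection, linear range 2–2,000 ng/ml. Noncompartmental analysis: Cmax by inspection, AUC0-24 by trapezoidal rule, AUC extrapolated via λz, CL and Vz from AUC0-∞.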

Homo sapiens [2] = test: AUC (0 to 24 hrs) in human at risk for fungal infection assessed as hydroxyitraconazole level at 2.5 mg/kg, iv in 0.1 g/kg hydroxypropyl-beta-cyclodextrin administered as single dose; format: ADME, organism-based, Plasma; set-up: time < 24 hr, dose 2.5 mg/kg, route intravenous; conditions: in vivo
Method in brief: (§2)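 Single 1-h constant-rate IV infusion. Venous plasma sampled predose and to 120 h (>2 y) or 96 h (<2 y), then stored at –20°C. Hydroxyitraconazole was measured by borate/isoamylalcohol-heptane extraction, HCl back-extraction, C18 HPLC and UV 263 nm, with a linear range of 5–5,000 ng/ml. Noncompartmental analysis: Cmax and tmax by inspection, AUC0-24 by trapezoidal rule.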

[3] = Half life in infants of 0.6-2 yrs age at risk for fungal infection at 2.5 mg/kg, iv in 0.1 g/kg hydroxypropyl-beta-cyclodextrin administered as single dose; format: ADME, organism-based; set-up: dose 2.5 mg/kg, route intravenous; conditions: human, in vivo; method in brief: as §1
[4] = Clearance in children of >6-12 yrs age at risk for fungal infection at 2.5 mg/kg, iv in 0.1 g/kg hydroxypropyl-beta-cyclodextrin administered as single dose; format: ADME, organism-based; set-up: dose 2.5 mg/kg, route intravenous; conditions: human, in vivo; method in brief: as §1
Homo sapiens [5] = test: Tmax in human at risk for fungal infection assessed as hydroxyitraconazole level at 2.5 mg/kg, iv in 0.1 g/kg hydroxypropyl-beta-cyclodextrin administered as single dose; format: ADME, organism-based; set-up: dose 2.5 mg/kg, route intravenous; conditions: in vivo; method in brief: as §2
Homo sapiens [6] = test: AUC (0 to 24 hrs) in children of >2-6 yrs age at risk for fungal infection at 2.5 mg/kg, iv in 0.1 g/kg hydroxypropyl-beta-cyclodextrin administered as single dose; format: ADME, organism-based, Plasma; set-up: time < 24 hr, dose 2.5 mg/kg, route intravenous; conditions: in vivo; method in brief: as §1
[7] = Half life in human at risk for fungal infection at 2.5 mg/kg, iv in 0.1 g/kg hydroxypropyl-beta-cyclodextrin administered as single dose; format: ADME, organism-based; set-up: dose 2.5 mg/kg, route intravenous; conditions: in vivo; method in brief: as §1
Homo sapiens [8] = test: AUC (0 to 24 hrs) in children of >6-12 yrs age at risk for fungal infection assessed as hydroxyitraconazole level at 2.5 mg/kg, iv in 0.1 g/kg hydroxypropyl-beta-cyclodextrin administered as single dose; format: ADME, organism-based, Plasma; set-up: time < 24 hr, dose 2.5 mg/kg, route intravenous; conditions: in vivo; method in brief: as §2
[9] = Half life in adolescents of >12-16 yrs age at risk for fungal infection at 2.5 mg/kg, iv in 0.1 g/kg hydroxypropyl-beta-cyclodextrin administered as single dose; format: ADME, organism-based; set-up: dose 2.5 mg/kg, route intravenous; conditions: human, in vivo; method in brief: as §1
Homo sapiens [10] = test: AUC (0 to 24 hrs) in adolescents of >12-16 yrs age at risk for fungal infection assessed as hydroxyitraconazole level at 2.5 mg/kg, iv in 0.1 g/kg hydroxypropyl-beta-cyclodextrin administered as single dose; format: ADME, organism-based, Plasma; set-up: time < 24 hr, dose 2.5 mg/kg, route intravenous; conditions: in vivo; method in brief: as §2
[11] = Cmax in infants of 0.6-2 yrs age at risk for fungal infection at 2.5 mg/kg, iv in 0.1 g/kg hydroxypropyl-beta-cyclodextrin administered as single dose; format: ADME, organism-based; set-up: dose 2.5 mg/kg, route intravenous; conditions: human, in vivo; method in brief: as §1
[12] = Apparent volume of distribution in children of >2-6 yrs age at risk for fungal infection at 2.5 mg/kg, iv in 0.1 g/kg hydroxypropyl-beta-cyclodextrin administered as single dose; format: ADME, organism-based; set-up: dose 2.5 mg/kg, route intravenous; conditions: human, in vivo; method in brief: as §1
Homo sapiens [13] = test: Half life in human at risk for fungal infection assessed as hydroxyitraconazole level at 2.5 mg/kg, iv in 0.1 g/kg hydroxypropyl-beta-cyclodextrin administered as single dose; format: ADME, organism-based; set-up: dose 2.5 mg/kg, route intravenous; conditions: in vivo; method in brief: as §2
Homo sapiens [14] = test: Tmax in adolescents of >12-16 yrs age at risk for fungal infection assessed as hydroxyitraconazole level at 2.5 mg/kg, iv in 0.1 g/kg hydroxypropyl-beta-cyclodextrin administered as single dose; format: ADME, organism-based; set-up: dose 2.5 mg/kg, route intravenous; conditions: in vivo; method in brief: as §2
Homo sapiens [15] = test: Tmax in infants of 0.6-2 yrs age at risk for fungal infection assessed as hydroxyitraconazole level at 2.5 mg/kg, iv in 0.1 g/kg hydroxypropyl-beta-cyclodextrin administered as single dose; format: ADME, organism-based; set-up: dose 2.5 mg/kg, route intravenous; conditions: in vivo; method in brief: as §2
[16] = Clearance in adolescents of >12-16 yrs age at risk for fungal infection at 2.5 mg/kg, iv in 0.1 g/kg hydroxypropyl-beta-cyclodextrin administered as single dose; format: ADME, organism-based; set-up: dose 2.5 mg/kg, route intravenous; conditions: human, in vivo; method in brief: as §1
Homo sapiens [17] = test: Half life in children of >6-12 yrs age at risk for fungal infection assessed as hydroxyitraconazole level at 2.5 mg/kg, iv in 0.1 g/kg hydroxypropyl-beta-cyclodextrin administered as single dose; format: ADME, organism-based; set-up: dose 2.5 mg/kg, route intravenous; conditions: in vivo; method in brief: as §2
[18] = Clearance in human at risk for fungal infection at 2.5 mg/kg, iv in 0.1 g/kg hydroxypropyl-beta-cyclodextrin administered as single dose; format: ADME, organism-based; set-up: dose 2.5 mg/kg, route intravenous; conditions: in vivo; method in brief: as §1
Homo sapiens [19] = test: Cmax in human at risk for fungal infection assessed as hydroxyitraconazole level at 2.5 mg/kg, iv in 0.1 g/kg hydroxypropyl-beta-cyclodextrin administered as single dose; format: ADME, organism-based; set-up: dose 2.5 mg/kg, route intravenous; conditions: in vivo
Method in brief: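 Single constant-rate IV infusion over 1 h. Heparinised venous plasma was drawn predose and at 1–120 h (>2 yr) or 1–96 h (<2 yr, randomised to the itraconazole/metabolite arm), then stored at –20°C. Analysis used borate-buffered liquid-liquid extraction with internal standard, C18 HPLC and UV detection at 263 nm, linear 5–5,000 ng/ml. Individual Cmax was read by visual inspection, noncompartmental.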

[20] = Clearance in infants of 0.6-2 yrs age at risk for fungal infection at 2.5 mg/kg, iv in 0.1 g/kg hydroxypropyl-beta-cyclodextrin administered as single dose; format: ADME, organism-based; set-up: dose 2.5 mg/kg, route intravenous; conditions: human, in vivo; method in brief: as §1
[21] = Cmax in adolescents of >12-16 yrs age at risk for fungal infection at 2.5 mg/kg, iv in 0.1 g/kg hydroxypropyl-beta-cyclodextrin administered as single dose; format: ADME, organism-based; set-up: dose 2.5 mg/kg, route intravenous; conditions: human, in vivo; method in brief: as §1
Homo sapiens [22] = test: Toxicity in human at risk for fungal infection assessed as occurrence of adverse events at 2.5 mg/kg, iv in 0.1 g/kg hydroxypropyl-beta-cyclodextrin administered as single dose; format: organism-based; set-up: dose 2.5 mg/kg, route intravenous; conditions: in vivo
Method in brief: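 Safety was assessed by medical history, physical examination, complete blood count, serum chemistry, liver function tests and urinalysis. These were done before the single 1-h IV infusion and again at study completion. Subjects stayed at the study facility through 24 h postdose.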

Homo sapiens [23] = test: Half life in adolescents of >12-16 yrs age at risk for fungal infection assessed as hydroxyitraconazole level at 2.5 mg/kg, iv in 0.1 g/kg hydroxypropyl-beta-cyclodextrin administered as single dose; format: ADME, organism-based; set-up: dose 2.5 mg/kg, route intravenous; conditions: in vivo; method in brief: as §2

- AUC(0-t) at 24 h [1]: 2670 ng·h/mL
- AUC (Homo sapiens [2]): 3811 ng·h/mL
- half-life [3]: 13.3 h
- clearance [4]: 10.3 mL/min/kg
- Tmax (Homo sapiens [5]): 2.2 h
- AUC (Homo sapiens [6]): 9510 ng·h/mL
- half-life [7]: 20.2 h
- AUC (Homo sapiens [8]): 4166 ng·h/mL
- half-life [9]: 29 h
- AUC (Homo sapiens [10]): 3133 ng·h/mL
- Cmax [11]: 827 ng/mL
- Vd [12]: 8.3 L/kg
- t1/2 (Homo sapiens [13]): 13.3 h
- Tmax (Homo sapiens [14]): 1.2 h
- Tmax (Homo sapiens [15]): 4 h
- clearance [16]: 12.9 mL/min/kg
- t1/2 (Homo sapiens [17]): 14.3 h
- clearance [18]: 11.7 mL/min/kg
- Cmax (Homo sapiens [19]): 293 ng/mL
- clearance [20]: 19.1 mL/min/kg
- Cmax [21]: 806 ng/mL
- t1/2 (Homo sapiens [23]): 12.3 h
SMILES: CCC(C)n1ncn(-c2ccc(N3CCN(c4ccc(OCC5COC(Cn6cncn6)(c6ccc(Cl)cc6Cl)O5)cc4)CC3)cc2)c1=O (stereo not drawn) [ITRACONAZOLE]
- Activity (Homo sapiens [22]): Toxic
